A selection: hits, their analogues and other compounds. The true share with any hit is near 4.1%.
ATG4B inhibitor – ATG4B protease inhibitors, primary screen, biochemical, fluorescence, uHTS. Cysteine protease ATG4B (Homo sapiens), Q9Y4P1. ATG4B cleavage of LC3-PLA2, NBD-HPC fluorescence, 1 h. inhibition, % at 8.33 µM. 340,000 compounds, 0.51% hits. AID 504462, 2011; in the data active means inhibition above about 40%
Target sequence (Q9Y4P1 whole entry, looked up): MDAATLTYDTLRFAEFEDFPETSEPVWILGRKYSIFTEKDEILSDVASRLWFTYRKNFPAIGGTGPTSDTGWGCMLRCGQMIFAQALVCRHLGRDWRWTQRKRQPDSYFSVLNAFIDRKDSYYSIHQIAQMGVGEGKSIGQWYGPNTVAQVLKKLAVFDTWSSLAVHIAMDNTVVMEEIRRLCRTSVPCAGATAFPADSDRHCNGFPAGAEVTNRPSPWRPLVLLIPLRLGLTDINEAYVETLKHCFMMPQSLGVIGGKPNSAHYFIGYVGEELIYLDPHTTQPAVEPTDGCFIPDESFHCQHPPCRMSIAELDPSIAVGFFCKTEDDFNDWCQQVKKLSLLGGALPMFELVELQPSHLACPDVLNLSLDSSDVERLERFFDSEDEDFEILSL
MC4R barr agon – MC4R agonists recruiting beta-arrestin, primary screen, cell-based, luminescence, agonist arm of biased-ligand search. U2OS MC4R beta-arrestin complementation; percent of melanotan II response, DMSO zero. activation, % at 8.9 µM. 360,000 compounds, 0.98% hits;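 active means activation above a per-plate cutoff, the mean activation of sample wells on that plate plus 3 SD, cut at about 8% in these data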
SMARCA2 act – SMARCA2 (BRM) function activators, primary screen, cell-based, luminescence, high throughput | MG213 cells, MMTV-luciferase reporter, dexamethasone, overnight | activation, % at 9.1 µM | 370,000 compounds, 1% hits; in the data active means activation above about 7.8%
MC4R antagonist – MC4R antagonists of cAMP signaling, primary screen, cell-based, TR-FRET, antagonist arm of biased-ligand search. Melanocortin receptor 4 (Homo sapiens), P32245. MC4R-expressing cells, MTII-stimulated cAMP, LANCE TR-FRET. inhibition, % at 6.5 µM. 360,000 compounds, 0.48% hits. AID 540295, 2011;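 active means inhibition above its plate's cutoff, the mean of tested wells on that plate plus 3 SD, cut at about 29% in these data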
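Material: U2OS-MC4R stable cell line | Reagent: Melanotan II challenge after compound preincubation | Doses: One concentration, 6.5 µM nominal | Incubation: 30-min compound preincubation, 1-h Melanotan II challenge, 1-h detection, room temperature | Signal: TR-FRET cAMP assay | Replicates: One well per compound, no replicates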
MPTP block – mitochondrial permeability transition pore inhibitors, primary screen, biochemical, isolated mouse mitochondria, absorbance. Ca2+ swelling absorbance, 30 min. inhibition, % at 10 µM. 360,000 compounds, 1.4% hits. AID 602449, 2012;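 active means inhibition of 50% or more, scaled per plate between neutral and stimulator controls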
SMARCA2 conf – SMARCA2 (BRM) function activators, confirmation, cell-based, luminescence, triplicate. shares compounds with SMARCA2 act. MG213 cells, MMTV-luciferase with dexamethasone, overnight; MG213 cells expressing E1A, Rb sequestered; DMSO wells 0%, reference activator 100%. activation, % at 9.1 µM. 3,500 compounds, 30% hits. AID 652260, 2013;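 active means activation above its plate's cutoff, the mean activation of tested wells plus 3 SD, cut at about 7.9% in these data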
GAL4-VP16 Luc – GAL4-VP16 luciferase reporter activation, counter-screen for SMARCA2 (BRM) activator project, cell-based, pG5luc, luminescence, high throughput; shares compounds with SMARCA2 act; HEK293 GAL4-VP16 pG5luc reporter; scaled: DMSO wells 0%, SAHA wells 100%; activation, % at 9.1 µM; 3,500 compounds, 41% hits; AID 686939, 2013;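 active means activation above the solvent-only control well mean plus 3 SD, averaged across control plates, cut at about 5.2% in these data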
Numbers stand for hits; 0 = inactive; - = no result given.

SMILES	ATG4B inhibitor	MC4R barr agon	SMARCA2 act	MC4R antagonist	MPTP block	SMARCA2 conf	GAL4-VP16 Luc
COC(=O)c1ccc(CSc2nc3ccccc3s2)o1	0	0	14	0	0	0	0
CCC(C(=O)NNC(=O)c1cnccn1)c1ccccc1 (stereo unspecified)	0	0	8.1	0	0	0	0
O=C(NC1CCCC1)C1(C(=O)C2CC2)CC(c2ccccc2C(F)(F)F)=NO1 (stereo unspecified)	-	-	0	-	-	-	-
O=C(O)/C=C/c1ccc([N+](=O)[O-])o1	0	0	0	0	0	-	-
C/C(=N\NC(=O)c1ccc(O)cc1O)c1cccnc1	0	0	10	0	0	0	0
Cc1ccc(NS(=O)(=O)c2c(C)nc3sccn3c2=O)cc1C	0	0	9.6	0	0	0	0
CC(=O)Nc1cc(-c2ccc(F)cc2)cn2c(-c3ccc(S(C)(=O)=O)cc3)cnc12	-	0	0	0	0	-	-
CC(=O)c1cccc(NC(=S)NC(=O)C(C)C)c1	0	0	8.7	0	0	0	0
CC(=O)Nc1cc(-c2cccc(NS(C)(=O)=O)c2)cn2c(-c3cccc(C(F)(F)F)c3)cnc12	-	0	0	0	0	-	-
COC(=O)[C@]12C[C@H](CC(=O)NCCCCc3ccccc3)C(=O)N(Cc3ccccc3)C1=C[C@H](COCc1ccccc1)O[C@@H]2C	-	-	0	-	-	-	-
CNc1nnc(-c2cc3ccccc3oc2=O)s1	0	0	8.3	0	0	13	14
CCN(CC)c1ccc(/C=N\NC(N)=O)cc1	0	0	0	0	0	-	-
COc1ccc(C(CNC(=O)c2oc3cc(Br)ccc3c2C)N2CCCCC2)cc1 (stereo unspecified)	0	0	0	0	0	-	-
CCOc1cc(C2NN=C(c3ccccc3)S2)ccc1OCc1ccc(F)cc1 (stereo unspecified)	0	0	14	0	0	0	9.3
Cc1ccsc1/C=N/Nc1nc2ccccc2[nH]1	0	0	12	0	0	13	15
CNS(=O)(=O)c1ccc(NC(=S)Nc2ccc3c(c2)OCO3)cc1	0	0	9.0	0	0	0	0
Cc1ccc(C(=O)NCC(=O)OCc2c(F)cccc2Cl)cc1	0	0	0	0	0	-	-
C=C1c2cccc(O)c2C(=O)C2C(=O)[C@]3(O)C(=O)C(C(N)=O)C(=O)[C@@H](N(C)C)[C@@H]3[C@@H](O)[C@H]12 (stereo partly specified)	0	0	0	0	0	-	-
Cc1cccc2nc(CSc3ccc(Cl)cc3)cn12	0	0	10.2	0	0	0	0
CC(C)[C@@H](C)/C=C/[C@@H](C)[C@H]1CC[C@@H]2[C@]1(C)CCC1[C@]23C=C[C@]2(C[C@@H](O)CC[C@]12C)N(c1cnccn1)O3 (stereo partly specified)	-	-	0	-	-	-	-
COc1ccc(OCC(=O)Nc2ccc3c(c2)OCO3)cc1	0	0	0	0	0	-	-
O=C(COC(=O)CNS(=O)(=O)c1cccc(Br)c1)NC(=O)Nc1ccc2c(c1)OCCO2	0	0	11	0	0	0	0
COc1ccnc(Oc2ccc3ccccc3c2)c1C#N	0	0	14	0	0	0	7.9
CN(C)/N=C/C=C1\CCC/C(=C/c2cccs2)C1=O	0	0	8.3	0	0	0	5.3
COc1ccc(C2=NOC(C(=O)Nc3cc(Br)ccc3O)C2)cc1OC (stereo unspecified)	0	0	8.6	0	0	0	0
SMILES	ATG4B inhibitor	MC4R barr agon	SMARCA2 act	MC4R antagonist	MPTP block	SMARCA2 conf	GAL4-VP16 Luc
COc1ccc(-c2cc(C(=O)NN=C/C(C)=C/c3ccccc3)[nH]n2)cc1	-	-	0	-	-	-	-
N#Cc1cccnc1N1CCN(C(=O)c2cccc3c2C(=O)c2ccc(Cl)cc2S3(=O)=O)CC1	0	0	13.5	0	0	13.7	0
CC(=O)c1ccc(NCCCN2CCC(C(O)(c3ccccc3)c3ccccc3)CC2)cc1	-	-	9.6	-	-	0	0
CC(C)CNC(=O)OCc1cn(Cc2c(F)cccc2F)nn1	-	-	0	-	-	-	-
O=C(CCc1nnc(CCCc2ccccc2)o1)NCCCC1CCCC1	0	0	9.7	0	0	0	6.5
Nc1c2ccccc2nc2ccccc12	0	0	55	0	0	110	0
Clc1ccc(-c2nnc(-c3ccco3)o2)cc1	0	0	13	0	0	8.0	8.3
COc1cc2ccccc2cc1C(=O)Nc1ccc(N2CCN(C)CC2)cc1	0	0	19	0	0	9.7	8.8
Cc1cccc2nc(=S)n(C(=O)c3ccco3)n12	0	0	8.6	0	0	0	14
CCOC(=O)CCCCCC(=O)Nc1ccc2c(c1)C(=O)N([C@H](C)CO)C[C@@H](C)[C@@H](CN(C)S(=O)(=O)c1ccc(C)cc1)OCCCC[C@H](C)O2	-	-	0	-	-	-	-
COC(=O)c1c(NC(=O)c2ccc(C(=O)c3ccccc3)cc2)sc2c1CC(C)(C)NC2(C)C	-	0	0	0	0	-	-
CCCCCN1CCCCC(NC(=O)c2cccc(C(F)(F)F)c2)C1=O (stereo unspecified)	-	-	0	-	-	-	-
COc1ccc(C2=NOC(C(=O)Nc3ccc(C(C)=O)cc3)C2)cc1OC (stereo unspecified)	0	0	0	0	0	-	-
C=CCN1C(=O)[C@@H](CC(=O)NCc2cccs2)[C@]2(C(=O)OCC)CCCCC/C=C/12	-	-	0	-	-	-	-
COc1ccccc1NC(=O)NCC(=O)Nc1ccc(F)c(F)c1	0	0	0	0	0	-	-
CC(C)C(=O)Nc1ccc2nn(-c3ccccc3)nc2c1	0	0	9.4	0	0	0	20
COc1ccccc1/C=N/NC(=O)C(=O)N1CCN(c2ccccc2OC)CC1	0	0	10	0	0	0	0
Cn1c(CNC(=O)C2CCCCC2)cc2ccccc21	0	0	8.2	0	0	0	0
COc1ccc2[nH]c3c(NCCCOC(C)C)ncnc3c2c1	0	0	0	0	0	-	-
Cc1cccc(NC(=O)CN2C(=O)N/C(=C\c3ccccc3OCc3ccc(C(=O)O)cc3)C2=O)c1	0	0	8.7	0	0	0	0
S=C(Nc1ccccc1Oc1ccccc1)NC1CCCC1	0	0	0	0	0	-	-
COc1ccc(N(CC(=O)Nc2ccc(OC)c(Cl)c2)S(=O)(=O)c2c(C)noc2C)cc1	0	0	0	0	0	-	-
COc1ccc(/C=N\NC(=O)c2nn(C)cc2Cl)cc1CN1CCOCC1	0	0	10	0	0	0	0
CCOC(=O)c1cc(NC(=O)N2CCCc3ccccc32)c(C)nc1C	0	0	0	0	0	-	-
COC(=O)c1cc2c(c3c4cc(OC)ccc4n(C(=O)c4ccccc4)c13)C(=O)N(Cc1ccco1)C2	-	-	0	-	-	-	-
O=C(NCc1ccccc1)[C@H]1CCCN1C(=O)[C@H]1CCCN1C(=O)c1ccccc1C(F)(F)F	-	-	0	-	-	-	-
c1coc(-c2nnc(NC3=NCCC3)o2)c1	0	0	8.8	0	0	0	5.4
C=CCn1c(O)c(C2=c3ccccc3=NC2=O)sc1=Nc1ccc(O)cc1	0	0	9.6	0	0	0	0
